Reference: article PMC7172969 (Journal of Hepatology, 2016)

Assays:
[1] = system: HBV (genotype D); experiment: HBV infection assay in HepG2-hNTCP-C4 cells; assay type: cell-based, hepatitis B virus; conditions: same concentration conditions (40 and 100 μM)
Outline: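 HepG2-hNTCP-C4 cells were inoculated with genotype D HBV from Hep38.7-Tet culture supernatant at 6000 GEq/cell in 4% PEG8000. Test compound (8 μM), preS1 peptide (100 nM) or DMSO 0.16% was present for 16 h. Cells were washed and cultured 12 more days without compound. On day 13, supernatant HBs was measured by ELISA and intracellular HBc by immunofluorescence with image quantification. MTT viability was run in parallel.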

[2] = biological target: T1, NTCP (Homo sapiens, UniProt Q14973); experiment: NTCP transporter assay; assay type: cell-based; conditions: HepG2-hNTCP-C4 cells, sulfobromophthalein 40 and 100 μM
T1 sequence (Q14973 1-349): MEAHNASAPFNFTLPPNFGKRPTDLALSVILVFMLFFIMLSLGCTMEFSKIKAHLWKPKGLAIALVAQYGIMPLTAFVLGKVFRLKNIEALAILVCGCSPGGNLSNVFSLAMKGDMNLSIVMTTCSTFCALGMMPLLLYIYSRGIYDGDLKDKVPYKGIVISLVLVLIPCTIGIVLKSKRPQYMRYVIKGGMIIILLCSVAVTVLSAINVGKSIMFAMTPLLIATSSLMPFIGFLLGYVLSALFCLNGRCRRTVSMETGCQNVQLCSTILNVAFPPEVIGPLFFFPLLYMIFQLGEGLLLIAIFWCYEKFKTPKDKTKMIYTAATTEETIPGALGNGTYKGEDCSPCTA

[3] = system: HBV replication; experiment: HBV replication assay in HepG2.2.15.7 cells; assay type: cell-based, hepatitis B virus; conditions: six days, ETV 1 μM, CsA and its derivatives 8 μM
Outline: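 HepG2.2.15.7 cells support HBV replication but not entry. They were treated for six days with test compound (8 μM), entecavir 1 μM as positive control, or DMSO 0.16%. HBV DNA released into the culture supernatant was then quantified by real-time PCR.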

Row | Compound | HBV infection [1] | bile acid uptake in sodium-containing condition [2] | HBV DNA released into the culture supernatant [3]
1 | O=C1OC(c2ccc(O)c(S(=O)(=O)O)c2)(c2ccc(O)c(S(=O)(=O)O)c2)c2c(Br)c(Br)c(Br)c(Br)c21 [sulfobromophthalein, Sulfobromophthalein] | did not inhibit HBV infection | impaired the bile acid uptake | 
2 | C=C1[C@H](CO)[C@@H](O)C[C@@H]1n1cnc2c(=O)[nH]c(N)nc21 [entecavir] |  |  | significantly reduced
